Compound activity: PubChem BioAssay, several laboratories
Hits are enriched below; roughly 1% of the tested compounds scored in any of these assays.
MT stabilizer: microtubule stabilizers in HeLa cells, primary screen, imaging, high-content imaging. AID 2205, 2009. HeLa tubulin immunostaining HCS, 24 h; share of cells brighter than vehicle mean+2SD. % tubulin-high responders, % at 10 µM. actives 0.83% (n = 200,000);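 active means plate Z-score above 3 for both tubulin-high and condensed-nucleus cell shares, with cell loss under 80%, at 10 µM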;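 further: anti alpha tubulin signal scored within the nucleus-defined area of each cell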
TLR9-MyD88 block: inhibitors of TLR9-MyD88 association in cells, primary screen, cell-based, CHO, BLA complementation, fluorescence; CCF4 FRET ratio; inhibition, % at 4.98 µM; Toll-like receptor 9 (Homo sapiens) + Myeloid differentiation primary response protein …; actives 0.21% (n = 340,000);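 active means inhibition above the mean over all tested compounds plus 3 SD, cut at about 21% in these data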;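 further: 0% = DMSO only wells and 100% = clavulanate BLA inhibitor control wells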
Target sequence (Q99836 whole entry, looked up): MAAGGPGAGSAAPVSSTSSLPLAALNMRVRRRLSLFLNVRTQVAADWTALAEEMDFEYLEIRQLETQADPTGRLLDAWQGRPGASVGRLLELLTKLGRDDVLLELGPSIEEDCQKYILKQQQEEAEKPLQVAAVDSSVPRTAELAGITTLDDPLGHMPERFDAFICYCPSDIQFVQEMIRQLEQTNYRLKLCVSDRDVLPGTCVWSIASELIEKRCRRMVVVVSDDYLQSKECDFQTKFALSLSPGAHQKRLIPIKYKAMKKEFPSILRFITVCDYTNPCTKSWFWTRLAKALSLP
Target sequence (Q9NR96 whole entry, looked up): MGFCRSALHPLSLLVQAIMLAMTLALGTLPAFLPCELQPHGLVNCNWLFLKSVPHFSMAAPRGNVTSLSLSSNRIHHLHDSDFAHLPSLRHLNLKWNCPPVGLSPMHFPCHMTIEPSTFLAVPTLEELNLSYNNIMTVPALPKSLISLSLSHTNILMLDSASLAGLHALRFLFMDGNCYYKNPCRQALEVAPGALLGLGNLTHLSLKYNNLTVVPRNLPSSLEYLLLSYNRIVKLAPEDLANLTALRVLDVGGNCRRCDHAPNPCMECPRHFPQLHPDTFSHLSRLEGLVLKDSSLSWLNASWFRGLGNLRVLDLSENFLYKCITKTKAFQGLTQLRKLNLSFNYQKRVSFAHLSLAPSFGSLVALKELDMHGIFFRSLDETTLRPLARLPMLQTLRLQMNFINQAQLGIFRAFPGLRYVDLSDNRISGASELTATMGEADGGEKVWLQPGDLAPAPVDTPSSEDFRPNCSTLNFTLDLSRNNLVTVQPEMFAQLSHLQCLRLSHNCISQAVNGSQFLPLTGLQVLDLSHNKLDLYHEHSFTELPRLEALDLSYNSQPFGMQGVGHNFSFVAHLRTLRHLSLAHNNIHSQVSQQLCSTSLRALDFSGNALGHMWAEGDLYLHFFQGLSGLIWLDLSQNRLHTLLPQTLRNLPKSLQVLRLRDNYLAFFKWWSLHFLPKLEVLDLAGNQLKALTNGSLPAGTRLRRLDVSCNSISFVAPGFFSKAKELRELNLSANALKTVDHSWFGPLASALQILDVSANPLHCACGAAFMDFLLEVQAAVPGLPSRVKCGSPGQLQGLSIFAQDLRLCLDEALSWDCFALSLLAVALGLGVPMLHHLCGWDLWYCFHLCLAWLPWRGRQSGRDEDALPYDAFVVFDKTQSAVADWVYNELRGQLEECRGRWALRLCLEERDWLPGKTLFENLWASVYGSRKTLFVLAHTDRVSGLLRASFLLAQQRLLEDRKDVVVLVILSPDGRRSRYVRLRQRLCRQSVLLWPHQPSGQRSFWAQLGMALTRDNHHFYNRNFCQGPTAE
Hsp70 activator: Hsp70 transcriptional activators, primary screen, cell-based, HeLa, Hsp70 promoter luciferase, luminescence, 10 µM | actives 0.04% (n = 200,000) | AID 1203, 2008 | activation, % at 10 µM | HeLa Hsp70 promoter luciferase reporter; scaled: vehicle 0, proteasome-inhibitor control 100%;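 active means activation above the mean across all tested compounds plus 3 SD, cutoff set per campaign, cut at about 5.5% in these data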;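 further: 100% = MG132 at 30 µM as the positive control and 0% = DMSO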
TLR4 MyD88 comp: inhibitors of TLR4-MyD88 association in cells, primary screen, cell-based, HeLa CL3-4, BLA complementation, FRET ratio. actives 0.18% (n = 200,000). HeLa CL3-4 TLR4/MyD88 BLA complementation. inhibition, % at 8.4 µM. AID 861, 2007; in the data active means inhibition above about 25%;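 further: 0% = vehicle and 100% = reference inhibitor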
NOD2 RIPK2 PPI: NOD2-RIPK2 binding disruptors in cells, primary screen, fluorescence, CHO cells, BLA complementation; inhibition, % at 4.98 µM; CCF4 ratio; actives 0.38% (n = 360,000); AID 624267, 2012; Receptor-interacting serine/threonine-protein kinase 2 (Homo sapiens), O43353; in the data active means inhibition above about 21%;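 further: 0% = vehicle only and 100% = reference blocker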
b-catenin transl: modulators of beta-catenin nuclear translocation, primary screen, imaging, HeLa cells, immunofluorescence, high-content | AID 1665, 2009 | actives 0.3% (n = 190,000) | nuclear translocation activity, % at 5 µM;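 active means nuclear translocation activity above 50% at 5 µM, with a well cell count of 50 or more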;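 further: per-cell ratio of nuclear to cytoplasmic median beta-catenin stain intensity; plate controls were DMSO negative control for no effect and GSK-3 inhibitor IX positive control for full effect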
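System: HeLa cells, endogenous beta-catenin; compound dosing: 5 µM primary single dose, 0.1% DMSO, 0.02–20 µM confirmation series; incubation: 24 h compound exposure at 37°C, 5% CO2; signal: beta-catenin immunofluorescence imaging with DAPI; evaluation: % activation, nuclear-to-cytoplasmic median beta-catenin signal ratio per cell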
NOD2 RIPK2 conf: NOD2-RIPK2 binding disruptors, retest, confirmation, fluorescence, CHO cells, BLA complementation, triplicate | inhibition, % at 4.98 µM | AID 624370, 2012 | shares compounds with NOD2 RIPK2 PPI | actives 70% (n = 1,200) | CCF4 FRET;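 active means mean inhibition across replicates above a set limit taken from the earlier primary screen, cut at about 21% in these data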;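 further: 0% = DMSO-only wells and the high end = clavulanate BLA-blocked wells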
NOD2 BLA counter: counter-screen for NOD2-RIPK2 interaction inhibitors: BLA reporter; inhibition, % at 4.98 µM; AID 624371; CHO BLA reporter, CCF4 FRET ratio, counterscreen; shares compounds with NOD2 RIPK2 PPI; actives 57% (n = 1,200);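 active means mean inhibition above the low-control mean inhibition plus three low-control SD, cut at about 11% in these data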;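 further: 0% = DMSO only wells and 100% = clavulanate high control wells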
Active calls of the source: *; nt = no result shown; ! = a repeat was not active.

SMILES | MT stabilizer | TLR9-MyD88 block | Hsp70 activator | TLR4 MyD88 comp | NOD2 RIPK2 PPI | b-catenin transl | NOD2 RIPK2 conf | NOD2 BLA counter
O=C(COC(=O)c1cccc2c1C(=O)c1ccccc1C2=O)NC1CCCCC1 | 2.2 | 0.1 | -0.5 | 11.2 | -3.8 | -0.9 | nt | nt
CCCCCCCCCc1nc2sc3c(c2c(=O)n1NC(=O)c1ccccc1[N+](=O)[O-])CC(C)(C)OC3 | 3.2 | -7.1 | 0.1 | -10.2 | -5.7 | 0.1 | nt | nt
CCCCNc1c(-c2ccc(SC3CCCCC3)c(OC)c2)nc2ccc(C)cn12 | nt | -4.9 | nt | nt | 11.7 | nt | nt | nt
S=c1[nH]nc(-c2cc3c(s2)-c2ccccc2CC3)o1 | 1.3 | 11.7 | 0.0 | 15.7 | 30.4* | 1.3 | 25.4* | 38.5*
CCCCNc1c(-c2ccc(SC3CCCCC3)cc2)nc2ccccn12 | nt | 0.2 | nt | nt | 5.6 | nt | nt | nt
CC(OC(=O)CCCC(=O)Nc1ccc(F)cc1)C(=O)c1ccccc1 (stereo unspecified) | nt | -7.3 | nt | nt | -9.4 | nt | nt | nt
COn1c(-c2ccccc2)nc2ccc(Cl)cc21 | 2.6 | -2.0 | 0.0 | -6.5 | 3.3 | -0.5 | nt | nt
Cc1cc(-c2ccco2)c(C#N)c2nc3ccccc3n12 | 2.9 | 4.6 | -0.1 | 12.0 | 22.4* | nt | 17.8 | 14.8*
COc1ccc(OC)c2sc(N(CCCN(C)C)C(=O)CCS(=O)(=O)c3ccccc3)nc12 | nt | 15.6 | nt | nt | 40.9* | nt | 53.7* | 5.4
O=C(c1ccc2[nH]c(=O)c(=O)[nH]c2c1)N1CCc2ccccc2C1 | nt | -9.9 | nt | nt | 0.5 | nt | nt | nt
COc1ccc(C2c3c(ccc4ccccc34)Oc3ncn4nc(-c5ccco5)nc4c32)cc1 (stereo unspecified) | 2.2 | -0.7 | -0.3 | -4.5 | -11.5 | -0.7 | nt | nt
CC(C)c1ccc(NC(=O)C2(C)Cc3c(-c4cccc(C(F)(F)F)c4)ccnc3O2)cc1 (stereo unspecified) | nt | nt | nt | nt | 2.7 | nt | nt | nt
O=C(Nc1ccc2c(c1)OCCO2)C(c1ccccc1F)n1c(=O)c(-c2cc3ccccc3[nH]2)nc2ccccc21 (stereo unspecified) | nt | nt | nt | nt | 48.7* | nt | 45.1* | 67.5*
CSCC[C@@H](CO)NC(=O)[C@H]1O[C@@H](n2ccc(N)nc2=O)[C@H](O)[C@@H]1O | nt | nt | nt | nt | 28.6* | nt | -6.2 | -0.2
COc1ccc(NC2=CC(=O)CC(C)(C)C2)cc1OC | 3.7 | -4.9 | -0.2 | 11.3 | 22.7* | -1.5 | -11.2 | -2.9
O=C(Nc1nnc([C@@H]2C[C@H](O)[C@@H](CO)O2)s1)c1ccc(Oc2ccccc2)cc1 | nt | nt | nt | nt | -13.1 | nt | nt | nt
COc1ccccc1-c1cc(C(F)(F)F)nc(S(C)(=O)=O)n1 | 2.5 | 26.2* | 0.1 | 20.0 | 24.9* | nt | 41.0* | 6.5
COc1ccc(Cc2noc(=O)[nH]2)cc1 | nt | -0.7 | nt | nt | -3.8 | nt | nt | nt
OC(c1ccc(F)cc1)c1nc(-c2cnc3ccccc3c2)cs1 (stereo unspecified) | nt | nt | nt | nt | 11.0 | nt | nt | nt
COc1ccc(Nc2nc3cc(C)ccc3cc2C#N)cc1 | nt | 3.9 | nt | nt | 21.2* | nt | 5.6 | 16.8*
O=[N+]([O-])c1c(NCCCO)cc(Sc2nc3ccccc3s2)c2nonc12 | 3.0 | 40.0* | 0.9 | 12.3 | 91.9* | nt | 81.8* | 29.3*
COc1ccccc1N(C)S(=O)(=O)c1ccc(C(=O)NCC(c2ccco2)N2CCCCC2)cc1 (stereo unspecified) | nt | 3.6 | nt | nt | -12.2 | nt | nt | nt
Cc1oc2c(c1C(=O)c1ccc(Cl)cc1)C(=O)C(=O)c1ccccc1-2 | 11.9 | 4.0 | -0.2 | 9.0 | 0.1 | 2.7 | nt | nt
FC(F)(F)c1ccccc1-c1ccc2nncn2c1 | nt | nt | nt | nt | 23.1* | nt | -5.8 | 0.5
CCCCNc1c(-c2ccc(SC(C)CC)cc2)nc2ccccn12 (stereo unspecified) | nt | 9.5 | nt | nt | 21.7*! | nt | 20.4 | 16.2*
SMILES | MT stabilizer | TLR9-MyD88 block | Hsp70 activator | TLR4 MyD88 comp | NOD2 RIPK2 PPI | b-catenin transl | NOD2 RIPK2 conf | NOD2 BLA counter
COc1ccc(-c2cc(-c3cccs3)nc3sc(C#N)c(N)c23)cc1 | 3.0 | 13.4 | -0.3 | 17.1 | 44.7* | -0.7 | 51.4* | 68.6*
COc1ccccc1-c1cc(C(=O)N2CCN(c3ccccc3)CC2)no1 | nt | -3.8 | nt | nt | 1.7 | nt | nt | nt
COc1cc(C(=O)OC(C)C(=O)Nc2ccc3c(c2)OCO3)ccc1OCc1c(C)noc1C (stereo unspecified) | 2.4 | 5.1 | -0.4 | 11.4 | 9.2 | -0.4 | nt | nt
COc1cc2c3nnc(-c4ccc(F)cc4)c-3cn(Cc3ccccc3)c2cc1OC | 1.8 | 12.0 | 0.0 | 21.8 | 66.5* | 9.2 | 66.0* | 66.4*
CC(=O)Nc1ccc(NC(=O)c2cc(-c3ccc(F)cc3C)n[nH]2)cc1 | nt | nt | nt | nt | 28.3* | nt | -21.1 | -7.5
Cc1cc2nc(-c3ccco3)c(Cc3ccccc3C(F)(F)F)n2c(C)c1Br | nt | nt | nt | nt | 9.1 | nt | nt | nt
COc1ccc(-c2csc(C(C)(O)c3cccc(F)c3)n2)cc1 (stereo unspecified) | nt | nt | nt | nt | -13.0 | nt | nt | nt
Cn1c(=O)c2cc(NC(=O)Nc3ccccc3)ccc2n1Cc1ccccc1 | nt | nt | nt | nt | -8.2 | nt | nt | nt
CC(C)(C)OC(=O)n1cccc1/C=C1\c2ccccc2C(=O)N1c1ccccc1 | nt | -2.4 | nt | nt | 40.7* | nt | 5.8 | 5.4
O=C(Nc1ccc2c(c1)OCCO2)C(c1ccncc1)n1c(=O)c(-c2cc3ccccc3[nH]2)nc2ccccc21 (stereo unspecified) | nt | nt | nt | nt | 34.3* | nt | 36.6* | 58.3*
COc1ccc(-c2c(-c3ccccc3OC)oc3ccccc23)cn1 | nt | -12.6 | nt | nt | -5.8 | nt | nt | nt
CC(=O)Nc1ccc(N2C(=O)c3cccc4c(O)ccc(c34)C2=O)cc1 | nt | 17.1 | nt | nt | 26.9* | nt | 24.7* | 28.2*
CCCOc1ccc(NC(=O)C2CC(=O)N/C(=N/N=C(C)/C=C/c3ccc(N(C)C)cc3)S2)cc1 (stereo unspecified) | 4.1 | 9.7 | -0.1 | 12.8 | 22.2* | 0.6 | 18.7 | 25.6*
OC(c1ccccc1)c1ncc(-c2cccc(F)c2)[nH]1 (stereo unspecified) | nt | nt | nt | nt | -0.2 | nt | nt | nt
CCC(C)C(NC(=O)C(Cc1ccc(O)cc1)NC(=O)OCc1ccccc1)C(=O)OC (stereo unspecified) | nt | nt | nt | nt | 6.3 | nt | nt | nt
Cc1cc(C)c(S(=O)(=O)Nc2ccc(O)cc2)c(C)c1 | 1.6 | 0.9 | 0.0 | -0.5 | -4.8 | 2.6 | nt | nt
O=C(CCc1ccccc1)Nc1ccccc1 | 2.2 | -10.9 | 0.0 | -4.1 | 35.5* | -1.6 | -2.3 | -1.4
Cc1cccc(C)c1NS(=O)(=O)c1ccc(-c2cnc(C3CC3)o2)cc1 | nt | -2.1 | nt | nt | 23.4* | nt | 9.8 | -4.3
